{"data": "Measurements from different studies", "PDE5A": "cGMP-specific 3',5'-cyclic phosphodiesterase (PDE5A, Homo sapiens, UniProt O76074)", "EDNRA": "Endothelin-1 receptor (EDNRA, Homo sapiens, UniProt P25101)", "MALT1": "Mucosa-associated lymphoid tissue lymphoma translocation protein 1 (MALT1, Homo sapiens, UniProt Q9UDY8)"}
{"Structure (SMILES)": "CN(CCN1CCC(OC(=O)Nc2ccccc2-c2ccccc2)CC1)C(=O)c1ccc(CN2CCC(C(N)=O)CC2)cc1", "target": "PDE5A", "assay": "enzyme activity, inhibitor", "conditions": "1 µM", "inhibition": "0%"}
{"Structure (SMILES)": "Cn1cc(-c2cccc(N3CCc4c(sc5c4CC(C)(C)C5)C3=O)c2CO)cc(Nc2ccncn2)c1=O", "target": "Phosphatidylinositol 4-phosphate 3-kinase C2 domain-containing subunit beta (PIK3C2B, Homo sapiens, UniProt O00750)", "assay": "enzyme activity, inhibitor", "conditions": "1 µM", "inhibition": "-3%"}
{"Structure (SMILES)": "COc1cc(Nc2ncc(F)c(Nc3ccc4c(n3)NC(=O)C(C)(C)O4)n2)cc(OC)c1OC", "target": "Serine/threonine-protein kinase VRK2 (VRK2, Homo sapiens, UniProt Q86Y07)", "assay": "binding", "conditions": "10 µM", "inhibition": "0%"}
{"Structure (SMILES)": "COCc1c(-c2cc3cc(C)cc(OC)c3s2)c2c(N)ncnn2c1CN1CCNC(=O)C1", "target": "EDNRA", "assay": "ligand displacement, radioligand", "conditions": "10 µM", "inhibition": "12%"}
{"Structure (SMILES)": "C[C@H]1N=C(c2ccccc2F)c2cc(Br)ccc2-n2cnc(C(=O)O)c21", "target": "Kappa-type opioid receptor (OPRK1, Homo sapiens, UniProt P41145)", "assay": "ligand displacement, radioligand", "conditions": "10 µM", "inhibition": "52.3%"}
{"Structure (SMILES)": "C#Cc1n[nH]c2c(-c3cn(C(C)c4ccccn4)c(=O)[nH]c3=O)cc(F)cc12 (stereo not drawn)", "target": "Cytoplasmic tyrosine-protein kinase BMX (BMX, Homo sapiens, UniProt P51813)", "assay": "enzyme activity, inhibitor", "conditions": "1 µM", "inhibition": "0.9%"}
{"Structure (SMILES)": "OC[C@@]12C[C@@H]1[C@@H](n1cnc3c(NC(C4CCCC4)C4CCCC4)nc(Cl)cc31)[C@H](O)[C@@H]2O", "target": "5-hydroxytryptamine receptor 2A (HTR2A, Homo sapiens, UniProt P28223)", "assay": "ligand displacement, radioligand", "conditions": "10 µM", "inhibition": "1%"}
{"Structure (SMILES)": "CC(C)[C@H](NC(=O)OCc1ccccc1)C(=O)N[C@@H](CCCN=C(N)N)C(=O)N1CCC[C@H]1C(=O)N[C@@H](CCCN=C(N)N)C(=O)CF", "target": "MALT1", "assay": "enzyme activity, inhibitor", "conditions": "0.1 µM", "inhibition": "97%"}
{"Structure (SMILES)": "O=C(Nc1cccnn1)N1CCN([C@@H]2CCOc3cc(C(F)(F)F)ccc32)CC1", "target": "PDE5A", "assay": "enzyme activity, inhibitor", "conditions": "20 µM", "inhibition": "5%"}
{"Structure (SMILES)": "N=C(N)c1ccc2cc(OC(=O)c3ccc(N=C(N)N)cc3)ccc2c1", "target": "MALT1", "assay": "enzyme activity, inhibitor", "conditions": "10 µM", "inhibition": "49%"}
{"Structure (SMILES)": "c1ccc(C(NCCNC(c2ccccc2)c2ccccc2)c2ccccc2)cc1", "target": "PDE5A", "assay": "enzyme activity, inhibitor", "conditions": "10 µM", "inhibition": "0%"}
{"Structure (SMILES)": "CC(C)Cn1cnc2c(N)nc3ccccc3c21", "target": "EDNRA", "assay": "ligand displacement, radioligand", "conditions": "10 µM", "inhibition": "8%"}
{"Structure (SMILES)": "[H]/N=C(/N)c1ccc(NCc2nc3cc(C(=O)N(CCC(=O)O)c4ccccn4)ccc3n2C)cc1", "target": "Vitamin K-dependent protein C (PROC, Homo sapiens, UniProt P04070)", "assay": "enzyme activity, inhibitor", "conditions": "2 µM", "inhibition": "43%"}
{"Structure (SMILES)": "CC(C)=CCC[C@]1(C)C=Cc2c(O)c3c(c(CC=C(C)C)c2O1)O[C@]12C(=C[C@@H]4C[C@H]1C(C)(C)O[C@@]2(C/C=C(/C)C(=O)O)C4=O)C3=O", "target": "Histone-lysine N-methyltransferase EHMT1 (EHMT1, Homo sapiens, UniProt Q9H9B1)", "assay": "cell-free assay", "conditions": "10 µM", "inhibition": "-8%"}
{"Structure (SMILES)": "CCOC(=O)c1ccc(OC(=O)CCCCCNC(=N)N)cc1", "target": "MALT1", "assay": "enzyme activity, inhibitor", "conditions": "10 µM", "inhibition": "46%"}
{"Structure (SMILES)": "Clc1ccc2c(C3CCN(CCc4c[nH]c5ccccc45)CC3)c[nH]c2c1", "target": "EDNRA", "assay": "ligand displacement, radioligand", "conditions": "10 µM", "inhibition": "-12%"}
{"Structure (SMILES)": "Cn1cc(-c2cc(F)cc(N3CCn4c(cc5c4CCCC5)C3=O)c2CO)cc(Nc2ccc(N3CCN(C4COC4)CC3)cn2)c1=O", "target": "Sphingosine kinase 1 (SPHK1, Homo sapiens, UniProt Q9NYA1)", "assay": "enzyme activity, inhibitor", "conditions": "0.1 µM", "inhibition": "4%"}
{"Structure (SMILES)": "CC(C)N1CCC[C@H]1CNC(=O)c1cn(C2CCCC2)c(=O)c2c1c1ccccc1n2C", "target": "Sigma non-opioid intracellular receptor 1 (SIGMAR1, Homo sapiens, UniProt Q99720)", "assay": "ligand displacement, radioligand", "conditions": "10 µM", "inhibition": "47%"}
{"Structure (SMILES)": "CCN(CC)CCCC[C@H](NC(=O)[C@H](CC(C)C)NC(=O)[C@H](C)NC(=O)[C@H](Cc1ccccc1)NC(=O)c1ccc(C(C)(C)C)cc1)C(=O)N[C@@H](CO)C(=O)OC", "target": "Adenosine receptor A2a (ADORA2A, Homo sapiens, UniProt P29274)", "assay": "ligand displacement, radioligand", "conditions": "10 µM", "inhibition": "-2%"}
{"Structure (SMILES)": "CN(C)C(=O)COC(=O)Cc1ccc(OC(=O)c2ccc(NC(=N)N)cc2)cc1", "target": "Caspase-6 (CASP6, Homo sapiens, UniProt P55212)", "assay": "enzyme activity, inhibitor", "conditions": "10 µM", "inhibition": "3%"}
{"Structure (SMILES)": "Cc1ncc(C)n2nc(/C=C/c3nc(N4CCCC4)cc(N4CCOCC4)n3)nc12", "target": "PDE5A", "assay": "enzyme activity, inhibitor", "conditions": "10 µM", "inhibition": "38%"}
